According to ChEMBL document CHEMBL4033800, “Further Developments of the Phenyl-Pyrrolyl Pentane Series of Nonsteroidal Vitamin D Receptor Modulators as Anticancer Agents” (J Med Chem, 2018):
The source made the active and inactive calls. The calls are words filed in the database; no cut-off is given here.

Tests used:
[1] = Drug uptake in human MCF7 cells at 1 uM after 30 mins by HPLC analysis; assay type: ADME, cell-based; settings: mcf7, 0.5 h
How it was run: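 MCF7 cells were given 1 µM compound in medium with 10% FBS for 10 or 30 min. Cells and medium were extracted separately with chloroform/methanol (3:1, v/v) and analysed by HPLC. Mean ± SEM, n = 3.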

MCF7 [2] = test: Induction of apoptosis in human MCF7 cells xenografted in BALB/c nude mouse at 10 mg/kg, ip administered every other day by TUNEL assay; assay type: functional, organism-based
How it was run: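 Apoptosis in MCF7 orthotopic tumor sections from nude mice given 10 mg/kg i.p. was scored by TUNEL staining.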

[3] = biological target: T1, Vitamin D3 receptor (Homo sapiens) (UniProt P11473); test: Transactivation of human GAL4-fused VRD expressed in HEK293 cells co-transfected with human RXRalpha/VDRE after 24 hrs by dual luciferase reporter gene assay; assay type: cell-based
T1 sequence (whole entry): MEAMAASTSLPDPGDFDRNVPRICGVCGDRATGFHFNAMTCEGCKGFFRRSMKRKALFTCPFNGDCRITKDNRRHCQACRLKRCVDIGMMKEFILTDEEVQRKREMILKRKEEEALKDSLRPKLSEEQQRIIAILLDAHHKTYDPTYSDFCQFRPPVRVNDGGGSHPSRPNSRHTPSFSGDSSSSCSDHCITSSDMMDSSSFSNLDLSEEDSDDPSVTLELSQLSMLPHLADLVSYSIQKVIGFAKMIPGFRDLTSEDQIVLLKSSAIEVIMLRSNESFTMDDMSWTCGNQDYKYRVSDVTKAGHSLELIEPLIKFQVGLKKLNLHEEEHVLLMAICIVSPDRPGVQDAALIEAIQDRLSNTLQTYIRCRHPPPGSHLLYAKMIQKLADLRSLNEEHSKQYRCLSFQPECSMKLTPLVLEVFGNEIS

PC-3 = test: Antiproliferative activity against human PC3 cells after 48 hrs by MTT assay; assay type: functional, cell-based; settings: PC-3, 48 h
[4] = MRT in Sprague-Dawley rat at 20 mg/kg, ip by HPLC analysis; assay type: ADME, organism-based; settings: in vivo
How it was run: (§1)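 Male Sprague-Dawley rats (180−220 g), 4 per group, dosed at 5 mg/kg i.v., 20 mg/kg i.p. or 20 mg/kg p.o. Parameters given as mean ± SD (n = 4).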

MCF7 [5] = test: Antitumor activity against human MCF7 cells xenografted in BALB/c nude mouse assessed as reduction in tumor cell proliferation at 10 mg/kg, ip administered every other day by Ki-67 staining based microscopic analysis; assay type: functional, organism-based
How it was run: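 MCF7 orthotopic tumors from nude mice given 10 mg/kg i.p. were sectioned and immunostained for Ki-67. Ki-67-positive area was scored as a percentage of total nuclear area per field (n=10 fields, 400×) and normalized to the calcitriol group.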

MCF7 [6] = test: Induction of apoptosis in human MCF7 cells assessed as necrotic cells at 1 uM after 24 hrs by Annexin V-FITC/propidium iodide-staining based flow cytometry (reference value: 0.031%); assay type: functional
Mus musculus [7] = test: Toxicity in BALB/c nude mouse xenografted with human MCF7 cells assessed as change in body weight at 10 mg/kg, ip administered every other day relative to control; assay type: organism-based; settings: in vivo
How it was run: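 MCF7 cells transplanted orthotopically into the breast of athymic nude mice. Dosing at 10 mg/kg i.p. in vehicle of polyoxyethylated castor oil/ethanol/saline 1:1:18, with vehicle and saline control groups. Body weight, tumor volume and serum calcium followed.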

HepG2 [8] = test: Antiproliferative activity against human HepG2 cells after 48 hrs by MTT assay; assay type: functional, cell-based; settings: HepG2, 48 h
MCF7 [9] = test: Induction of cell cycle arrest in human MCF7 cells assessed as upregulation of p21 expression at 1 uM after 24 hrs by Western blot analysis; assay type: functional, cell-based
How it was run: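 p21 and p27 protein levels were measured by Western blot in MCF7 cells treated at 1 µM for 24 h.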

HepG2 [10] = test: Induction of cell cycle arrest in human HepG2 cells at 1 uM after 24 hrs by propidium iodide-staining based flow cytometry; assay type: functional
[11] = Clearance in Sprague-Dawley rat at 20 mg/kg, ip by HPLC analysis; assay type: ADME, organism-based; settings: in vivo; how it was run: as §1
[12] = Drug metabolism in human MCF7 cells at 1 uM after 24 hrs by HPLC analysis; assay type: ADME, cell-based; settings: read-out: Drug metabolism
How it was run: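 MCF7 cells were incubated 24 h with 1 µM compound, alongside a medium-only incubation without cells. Mixtures were extracted with chloroform/methanol (3:1, v/v) and quantified by HPLC. Mean ± SEM, n = 3.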

Mus musculus [13] = test: Hypercalcemic effect in ICR mouse at 30 mg/kg/day, ip administered for 7 days measured on day 8 post-dose by MTB-based assay relative to control; assay type: ADME, organism-based; settings: in vivo, 168 h
How it was run: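 Mice were dosed i.p. over a 7-day period and serum calcium was then measured. Each dose level was compared with a vehicle-treated control group (saline cited as the comparator). Data are mean ± SEM, n = 6 per group. Significance versus vehicle was reported at p < 0.05, 0.01 and 0.001.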

SMILES	Drug uptake [1]	Activity (MCF7 [2])	Activity [3]	IC50 (PC-3)	MRT [4]	Activity (MCF7 [5])	Activity (MCF7 [6])	Activity (Mus musculus [7])	IC50 (HepG2 [8])	Activity (MCF7 [9])	Activity (HepG2 [10])	CL/F [11]	metabolised at 24 h, 1 µM [12]	Activity (Mus musculus [13])
CCN(CC)CCCNC(=O)c1ccc(C(CC)(CC)c2ccc(OCCC(O)(CC)CC)c(C)c2)n1CC	Active	Active	Dose-dependent effect	40 nM	9.3 h	Active	0.23%	Non-Toxic	150 nM	Active	Active	11.3 mL/min	–	–
CCn1c(C(=O)NCCCN2CCOCC2)ccc1C(CC)(CC)c1ccc(OCCC(O)(CC)CC)c(C)c1	38.2%	Active	Dose-dependent effect	1570 nM	17.6 h	Active	0.2%	Non-Toxic	1760 nM	Active	Active	13 mL/min	6%	Toxic
